The results in this text go back to PubChem BioAssay AID463141 (The Scripps Research Institute Molecular Screening Center, 2010).

Hit rate of the full screen: of about 330,000 compounds, about 350 (0.11%) were called active. This is one part of a sample in which actives are shown more often than they occur. Values without a mark were called inactive.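 Rule for the calls: active = activation above the mean of all tested compounds plus 3 SD (cut at about 21% in these data); inactive = the rest.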

Chain of Caspase-3 (Homo sapiens) (P42574 whole entry D9A/D28A/D175A): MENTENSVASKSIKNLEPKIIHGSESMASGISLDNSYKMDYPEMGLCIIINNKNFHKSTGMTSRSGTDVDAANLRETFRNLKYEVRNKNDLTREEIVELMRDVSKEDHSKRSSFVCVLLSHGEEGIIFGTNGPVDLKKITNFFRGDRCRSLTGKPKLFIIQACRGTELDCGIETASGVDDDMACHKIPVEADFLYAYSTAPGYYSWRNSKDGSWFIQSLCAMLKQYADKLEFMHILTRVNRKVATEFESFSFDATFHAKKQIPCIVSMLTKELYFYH

The target in this test is Caspase-3 (Homo sapiens) (UniProt P42574). Briefly: activators of human procaspase-3 D3A mutant, primary screen, biochemical, absorbance, PC-3 D3A mutant, single concentration (AID 463141).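 Note: 0% = DMSO alone and 100% = DMSO wells spiked with extra 5 µM PC-3 D3A.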 Particulars: recombinant procaspase-3 D3A, Ac-DEVD-pNA absorbance 405 nm; at 8.5 µM; stronger effect = higher value. In a few lines:
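Test system: Procaspase-3 D3A mutant, all three cleavage aspartates alanine | Dosing: Single dose, 8.5 µM nominal compound, 0.8% DMSO | Schedule: 1 h preincubation, 2 h reaction | Technique: 405 nm absorbance of p-nitroaniline, reads at 0 and 120 min | Repeats: One well per compound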
As for `COc1ccc2[nH]c3c(c2c1)CCN1C(=O)C(CC(=O)NCCc2ccccn2)C[C@H](C(=O)N2CCOCC2)[C@@]31C` (some centres not stated), the activation is 0.02%. In the case of `NC(=O)C1CC=CCC1C(=O)OCC(Cl)=C(Cl)Cl` (configuration not stated) it was -0.01%; in that of `CC(=O)Oc1ccc2c(C)c(CC(C)O)c(=O)oc2c1` (configuration not stated), 24.1% (active); in that of `CN(CCc1ccccn1)C(=O)c1ccc(OC2CCN(CCc3ccccc3)CC2)cc1`, -3.49%.

On to `COc1cccc(-c2cc3nc4c(c(N5CCC6(CC5)OCCO6)n3n2)CCCC4)c1`, for which the activation is 5.55%.

`COc1ccc(C)cc1Nc1nc(C)nc2c1oc1ccccc12`: the activation was 4.37%. With `Cn1nc([N+](=O)[O-])nc1Sc1ccc(C(C)(C)C)cc1`, the activation was -0.3%. For the compound `Cc1ccc(Cl)cc1NC(=O)C1CCN(S(C)(=O)=O)CC1`, the activation is -5.8%. To `Cc1ccc(NC(=O)Nc2cc(-c3ccccc3)nn2C)cc1Cl` belongs -13.2%. To `O=P(c1cccs1)(c1cccs1)c1cccs1` belongs -8.39%; to `O=C(CCN1CCN(C/C=C/c2ccccc2)CC1)Nc1ccccc1Cl`, 8.05%; to `CCCc1nc2c(C)cc(-c3nc4ccccc4n3C)cc2n1Cc1ccc(-c2ccccc2C(=O)O)cc1`, 5.04%.

As to `CCCn1c(C)cc(C(=O)COC(=O)c2c(C)nn(-c3ccccc3)c2C)c1C`, the activation was 0.04%. To `CCn1c(SCC(=O)NC2=NCCS2)nnc1C(C)NC(=O)c1ccccc1F` (configuration not stated) belongs 2.41%. In the case of `COc1ccccc1CN(C)c1nnnn1-c1ccccc1` it was 9.63%; in that of `COCCn1c(SCC(=O)Nc2nc(C)cs2)nnc1C(C)C`, 2.76%; in that of `COc1ccccc1N1CCN(C(=O)c2cn(-c3ccccc3)nc2-c2cccnc2)CC1`, -2.98%. In the case of `COc1cccc(NC(=S)C(C#N)=C2N(C)c3ccccc3N2C)c1` it was 0.38%; in that of `N#CC1(NC(=O)COC(=O)CSc2ccc(F)cc2)CCCCC1`, -6.99%.

As to `O=C(c1ccc(N2CCOCC2)c([N+](=O)[O-])c1)N1CCN(S(=O)(=O)c2cccs2)CC1`, the activation was -3.64%.

In the case of `Cc1cccc(C2C3=C(CCCC3=O)N=C3c4ccccc4C(=O)C32)c1` (configuration not stated), the activation was -13.4%. Consider `COCCNC(=S)Nc1cc(S(=O)(=O)N2CCOCC2)ccc1N1CCCCC1`, for which the activation is -18.3%. On to `COc1ccc2sc(-c3ccc(S(C)(=O)=O)cc3)c(C#Cc3cncn3C)c2c1`, for which the activation was -7.99%.

As to `COc1ccc(CN2[C@@H](CC(=O)O)c3cc(F)ccc3S2(=O)=O)cc1`, the activation is 3.51%. With `O=C(CCNS(=O)(=O)c1ccccc1C(F)(F)F)NCc1ccc2c(c1)OCO2`, the activation was 32.1% (active). Regarding `COC(=O)c1cnc(Nc2cc(C)ccc2OC)c2ccccc12`, the activation was 35.2% (active). As to `O=C(Nc1ccccc1-c1nnn(CC(=O)N2CCCc3ccccc32)n1)c1cccc(Cl)c1`, the activation is 0.94%. For the compound `CCC(C)(C)NC(=O)C(c1ccccn1)N(C(=O)c1csnn1)c1ccccc1` (configuration not stated), the activation was 2.32%. In the case of `COc1ccc(C)cc1NC(=O)NCc1ccccn1`, the activation was -10.4%. In the case of `CCC(=O)Nc1c(C)n[nH]c1C` it was -3.68%; in that of `Cc1ccccc1CSCCNC(=O)c1ccc(N(C)S(=O)(=O)c2ccccc2)cc1`, -1.26%.

Take `CN(C)CCNC(=O)C(C(=O)c1ccccc1)n1ccccc1=O` (configuration not stated): the activation was 2.49%. For the compound `COc1ccc(CCNC(=O)COC(=O)c2cc(=O)c3ccccc3o2)cc1`, the activation is -1.38%. In the case of `COc1ccc2nc(Nc3nc4ccc(NC(C)=O)cc4s3)sc2c1` it was 28.4% (active). To `CSc1ccc(/C=C/C(=O)NC23CC4CC(CC(C4)C2)C3)cc1` belongs 2.05%; to `CN(C)C(=O)N=NC(=O)N(C)C`, -12.2%; to `COC(=O)Cc1cnc(NC(=O)CSc2nc(C(C)C)cc(=O)[nH]2)s1`, 5.45%. For the compound `COc1ccccc1N1CCN(C(=O)c2ccc(S(=O)(=O)N3CCCCC3)cc2)CC1`, the activation was -4.47%.

With `COc1cc(CN2CCN(Cc3ccc(C)cc3)CC2)c([N+](=O)[O-])cc1OC`, the activation was 8.01%.

For `O=C(NCCS(=O)(=O)c1ccc(Br)cc1)c1ccccc1Cl`, the activation was 3.23%. Turning to `ONC(=Nc1ccc(Cl)cc1)c1ccccc1Cl`, the activation was 4.43%. As to `COC(=O)c1nc2n(n1)C(c1ccc([N+](=O)[O-])cc1)C(C(=O)Nc1ccc(Cl)cc1)=C(C)N2` (configuration not stated), the activation is 3.68%. To `Cn1cc(CCC(=O)NCc2ccc3c(c2)OCO3)c2ccccc21` belongs 11.3%.

On to `Cc1cc(C)c2c(-n3cccc3)c(C(=O)NNS(=O)(=O)c3ccc(F)cc3)sc2n1`, for which the activation was -8.55%.

On to `COCc1c(C(=O)N/N=C\c2cccnc2)nnn1-c1nonc1N`, for which the activation is 0.8%. In the case of `CCC(C)N1CC(=O)N2Cc3[nH]c4ccccc4c3C[C@H]2C1=O` (some centres not stated), the activation was 0.63%. As to `CC1CCCN(S(=O)(=O)c2ccc(N(C(=O)c3cnccn3)C(C(=O)NC3CCCCC3)c3cccs3)cc2)C1` (configuration not stated), the activation is 3.94%. In the case of `Cc1cc(F)ccc1S(=O)(=O)Nc1ccc(C(=O)N(C)Cc2ccco2)cc1` it was 12.5%; in that of `O=C(CC(NC(=O)c1ccccc1)c1ccccc1)Nc1ccc(F)c(F)c1` (configuration not stated), 5.87%; in that of `CC(NC(=O)c1ccccc1C(=O)O)c1ccc(-n2ccnc2)cc1` (configuration not stated), -0.91%. To `O=C(NCC(=O)N(c1ccccc1)C(C(=O)NCC1CCCO1)c1ccccc1)c1cccs1` (configuration not stated) belongs -3.61%.

Take `C=CCNC(=O)C1CC2c3ccccc3C1c1ccccc12` (configuration not stated): the activation is 5.82%. With `CC(=O)c1ccc(NC(=O)C(C)N(C)CC(=O)Nc2ccccc2Cl)cc1` (configuration not stated), the activation is -3.65%. As to `CC(=O)Nc1ccc(NC(=O)C(C)OC(=O)c2ccccc2C(=O)c2ccc(Cl)c([N+](=O)[O-])c2)cc1` (configuration not stated), the activation was -0.74%. Turning to `Cc1ccc(C(=O)N2CCCC(c3ccccc3)=N2)cc1`, the activation was 3.86%. In the case of `CCN(CC)c1ccc(NC(=O)CN2CCN(c3ccccn3)CC2)cc1`, the activation is -5.15%. As for `COc1cc(N=Cc2c(O)c3ccccc3oc2=O)c(OC)cc1Cl`, the activation was 3.99%. For the compound `O=C(NCc1cccs1)C(=O)NCC1OCCCN1S(=O)(=O)c1ccc(F)cc1` (configuration not stated), the activation was 1.51%. For the compound `COC(CCN(C)C)(c1ccccc1)c1ccccc1`, the activation is -2.83%. For `COc1ccc(-c2noc(CCC(=O)N3CCN(c4cccc(C)c4)CC3)n2)cc1`, the activation is -0.7%. Turning to `COc1ccc(NC(=S)N2N=CCC2c2ccccc2)cc1` (configuration not stated), the activation was 11.4%. Consider `CCCC(=O)Nc1nc2ccc(NC(=O)c3c(F)c(F)c(OC)c(F)c3F)cc2s1`, for which the activation was 8.06%. As for `CC(C)OCCCNC(=O)CN1C(=O)/C(=C/c2ccccc2F)Oc2ccccc21`, the activation was -1.27%. For `CCOc1ccc2c(c1)cc(CN(C(=O)CC)C1CCCCC1)c1nnnn12`, the activation is 0.4%. With `COc1ccccc1/C=C/C=N/n1c(-c2ccc(Cl)cc2Cl)n[nH]c1=S`, the activation is -14.5%. Regarding `CCOc1ccc2c(=O)c(-c3ccc4c(c3)OCCCO4)c(C)oc2c1`, the activation is -0.35%. In the case of `COC(=O)Cc1c(C)c2ccc(OCC(=O)NCc3ccc4c(c3)OCO4)cc2oc1=O` it was 0.37%; in that of `CC(=O)c1sc(N/N=C/c2ccc(C(C)C)cc2)nc1C`, -6.85%. For `O=C(NC1(C(F)(F)F)N=C2SCCN2C1=O)c1ccco1` (configuration not stated), the activation is 1.41%. To `COc1ccccc1N=Cc1c(O)c2ccccc2oc1=O` belongs 26.5% (active); to `O=C(CSC1=NS(=O)(=O)c2cc(F)ccc2N1)Nc1ccccc1F`, -6.67%; to `CCCN1CCN(C(=O)CCCNC(=O)c2ccc(Cl)cc2)CC1`, -2.14%. In the case of `COc1ccc(C2CC(c3cccs3)=NN2c2ccc(F)cc2)cc1OC` (configuration not stated) it was -19.4%; in that of `COc1ccc(/C=N/Nc2ccccc2C(=O)O)cc1`, 1%; in that of `O=C(CCNS(=O)(=O)c1ccccc1C(F)(F)F)Nc1ccncc1`, 1.72%. Regarding `COc1ccccc1NS(=O)(=O)c1ccc(C(=O)N2CCN(c3ccccc3O)CC2)cc1`, the activation is 21.8% (active). In the case of `C=CCNc1nc(Nc2ccc(Cl)cc2)nc(OC)n1` it was 3.18%; in that of `CSc1nsc(SC)c1NC(=O)OC1CCCCC1`, -22.8%. Consider `O=C(Nc1ccccc1Cl)/C(Cl)=C(\Cl)S(=O)c1ccccc1` (configuration not stated), for which the activation was -26.7%. To `CCCOn1c(-n2nc(C)cc2C)nc2ccccc2c1=O` belongs 7.25%.

As for `CCOc1ccc2nc(NCCNS(=O)(=O)c3ccccc3)c(C#N)cc2c1`, the activation was 27.3% (active). To `CC1CCN(C(=S)NC2CC3CCC2C3)CC1` (configuration not stated) belongs -7.41%; to `COC(=O)C(C(=O)Nc1cccc(Cl)c1C)C1CCCC1` (configuration not stated), 1.15%; to `CC1CCN(C(=S)NC(=O)c2ccccc2Br)CC1`, -4.02%. To `c1ccc2cc(CCCc3cc4ccccc4cn3)ncc2c1` belongs -5.39%. For `CC(C)C[C@H](NC(=O)[C@@H]1O[C@H]1C(=O)O)C(=O)NCCCCN=C(N)N`, the activation was 2.62%. With `O=C1c2ccccc2C(O)N1Cc1ccccc1Cl` (configuration not stated), the activation is -2.13%.
